bIAP activator = increases bovine intestinal alkaline phosphatase activity. AID 1016. activation factor at 20 µM. actives 0.17% (n = 200,000). purified bovine IAP, CDP-star luminescence, 30 min; hits give high values; fold of DMSO-control signal, blank-subtracted;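 active = activation factor of 2 or more at 20 µM, a signal rise over negative controls twice the positive control's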
mIAP inh = mouse IAP inhibition. purified mouse IAP, CDP-Star luminescence, 30 min. inhibition, % at 10 µM. actives 0.2% (n = 330,000);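 active = inhibition of at least 40% at 10 µM in the primary screen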;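 also: plate controls were DMSO with enzyme for no effect and no enzyme wells for full effect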
bIAP inhibitor = blocks bovine intestinal alkaline phosphatase activity. purified bovine IAP, CDP-star luminescence, 30 min. inhibition, % at 20 µM. 190,000 tested, under 10 active;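 active = over 50% inhibition of intestinal alkaline phosphatase at 20 µM in the single-dose screen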
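System: Purified bovine intestinal alkaline phosphatase (IAP) enzyme | Input: IAP diluted 1/65,000,000 in the well | Also added: CDP-star chemiluminescent phosphatase substrate, 30 µM final | Dosing: 20 µM single dose | Times: Enzyme reaction for 30 min at room temperature | Detection: Luminescence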
mIAP act = mouse IAP activation; muIAP, CDP-Star luminescence, 30 min; hits give high values; 1 = vehicle-only enzyme signal, 0 = enzyme-free wells; activation factor at 10 µM; actives 0.24% (n = 330,000);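 active = activation factor of at least 2 at 20 µM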
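Assay system: mouse IAP enzyme / Compound: DMSO-dissolved test compounds / Timing: 30 min, room temperature / Measured by: luminescence from enzymatic CDP-Star hydrolysis / Control set: DMSO-only wells, enzyme-free buffer wells as negative control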
hIAP block = human IAP inhibition; P09923; purified IAP, CDP-Star luminescence, 30 min; inhibition, % at 10 µM; actives 0.12% (n = 330,000); AID 2544;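 active = inhibition reaching a set limit with compound at 10 µM in the primary screen, cut at about 35% in these data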;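 also: plate controls were DMSO wells with enzyme for no effect and no-enzyme buffer wells for full effect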
Target sequence (P09923 whole entry, looked up): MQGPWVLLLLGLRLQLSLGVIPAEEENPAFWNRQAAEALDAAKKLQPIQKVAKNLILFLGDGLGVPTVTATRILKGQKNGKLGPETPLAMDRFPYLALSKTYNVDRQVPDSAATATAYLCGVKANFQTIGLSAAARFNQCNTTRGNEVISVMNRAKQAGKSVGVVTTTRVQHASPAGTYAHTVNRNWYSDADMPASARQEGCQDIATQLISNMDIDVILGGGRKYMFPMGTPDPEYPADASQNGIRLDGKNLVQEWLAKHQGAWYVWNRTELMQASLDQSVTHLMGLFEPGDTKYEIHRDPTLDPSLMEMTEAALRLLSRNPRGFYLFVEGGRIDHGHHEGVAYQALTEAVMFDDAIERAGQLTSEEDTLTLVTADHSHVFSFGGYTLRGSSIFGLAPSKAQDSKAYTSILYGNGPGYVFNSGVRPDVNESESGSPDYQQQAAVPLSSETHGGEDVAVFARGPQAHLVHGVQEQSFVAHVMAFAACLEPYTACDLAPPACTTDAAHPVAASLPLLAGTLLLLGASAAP
hIAP act = human IAP activation | P09923 | purified human IAP, CDP-Star luminescence, 30 min; hits give high values; 1 = vehicle-only enzyme, 0 = enzyme-free background | activation factor at 10 µM | actives 0.16% (n = 330,000) | AID 2524;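 active = activation factor of the enzyme at least 2-fold when tested at 20 µM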
mIAP inh confirm = mouse IAP inhibition confirmation | shares compounds with mIAP inh | purified mouse IAP, CDP-Star luminescence, 30 min | inhibition, % at 10 µM | actives 4.7% (n = 11,000) | AID 434971;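 active = inhibition of at least 40% at 10 µM in either of the two replicates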;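 also: plate controls were DMSO wells with enzyme for no effect and buffer wells lacking enzyme for full effect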
Starred values were filed as active, the others as inactive; i = inactive; x = not tested or not shown. Hits are enriched below; roughly 0.77% of the tested compounds scored in any of these assays.

SMILES	bIAP activator	mIAP inh	bIAP inhibitor	mIAP act	hIAP block	hIAP act	mIAP inh confirm
CC(C)Cn1c(N)c(C(=O)COC(=O)c2ccncc2)c(=O)n(C)c1=O	1.1	-12	-8	1.1	-27	1.3	x
Cc1ccc(C(=O)CCC(=O)OCC(=O)N(C)c2c(N)n(Cc3ccccc3)c(=O)[nH]c2=O)cc1	x	-5	x	1	9	0.91	x
C#CCOCCOCCOCCNc1nc(N2CCN(C(=O)CCCCCCCCCCNC(=O)[C@H](CCCCN)n3cc(CCO)nn3)CC2)nc(N2CCN(C(=O)CCCCCCCCCCNC(=O)[C@H](CCCN=C(N)N)n3cc(C[C@@H](C)CC)nn3)CC2)n1	x	-162	x	2.6*	12	0.88	-204
O=C(Nc1ncccn1)C1CCCCC1	1	-18	4	1.2	-13	1.1	x
CC(C)(C)c1ccc(NC(=O)NC2CCCc3ccccc32)cc1 (stereo unspecified)	x	i	x	6.2*	-42	1.4	-253
COCCn1c(C)nnc1SCC(=O)NNC(=O)c1ccc(Br)cc1	x	0	x	1	-45	1.5	x
O=C(/C=C/c1ccco1)NC(=S)NNC(=O)c1ccco1	0.9	49*	6	0.51	-48	1.5	54*
O=c1ccc(-c2ccccc2)no1	x	-6	x	1.1	-18	1.2	x
C#CCOCCOCCOCCNc1nc(N2CCN(C(=O)CCCCCCCCCCNC(=O)Cn3cc(CCCCCN)nn3)CC2)nc(N2CCN(C(=O)CCCCCCCCCCNC(=O)[C@@H](CCSC)n3cc(CCO)nn3)CC2)n1	x	-321	x	4.2*	-14	1.1	-256
CCS(=O)(=O)n1nc(-c2ccco2)nc1SC	0.9	22	6	0.78	1	0.99	36*
O=S(=O)(c1ccc(SCc2ccc(Cl)cc2)nc1)N1CCCC1	x	1	x	0.99	-12	1.1	x
COc1ccc(C2CC(c3ccccc3Br)=NN2c2ccc(S(N)(=O)=O)cc2)cc1 (stereo unspecified)	x	-17	x	1.2	x	x	x
C#CCOCCOCCOCCNc1nc(N2CCN(C(=O)CCCCCCCCCCNC(=O)[C@H](CCCCN)n3cc(C[C@@H](C)CC)nn3)CC2)nc(N2CCN(C(=O)CCCCCCCCCCNC(=O)[C@H](CCCN=C(N)N)n3cc(C[C@@H](C)CC)nn3)CC2)n1	x	-100	x	2	-35	1.4	x
C[N+](C)(C)C(Cc1ccccc1)C(=O)[O-] (stereo unspecified)	x	47*	x	0.53	14	0.86	51*
c1coc(-c2nc(-c3ccco3)c(-c3ccco3)nc2-c2ccco2)c1	0.9	71*	6	0.29	1	0.99	84*
Cc1cccc(-c2nc(NCCCN3CCOCC3)c3ccccc3n2)c1	1	5	3	0.95	-11	1.1	x
CSCC[C@H](NC(=O)C1CCN(S(=O)(=O)c2ccc(C)cc2C)CC1)c1nc2ccccc2[nH]1	x	-155	x	2.6*	0	1	-102
CC[C@]12c3[nH]c4ccc(OC)cc4c3CCN1C(=O)C(CC(=O)NCCCOC)C[C@@H]2C(=O)N1CCN(C(=O)C2CC2)CC1 (stereo partly specified)	x	2	x	0.98	x	x	x
O=C(c1ccco1)N1CCN(Cc2cc(=O)c(OCc3ccccc3F)co2)CC1	x	1	x	0.99	13	0.87	x
O=C(N/N=C/c1ccc([N+](=O)[O-])o1)c1ccc(NS(=O)(=O)c2cccs2)cc1	x	50*	x	0.5	-8	1.1	59*
S=C(NCCCc1ccccc1)Nc1ccccc1	x	-18	x	1.2	-13	1.1	x
CCc1cc(Cn2nc(-c3ccccc3)cc2C(=O)NCc2ccccc2OC)on1	x	-159	x	2.6*	2	0.97	-99
O=C(O)c1ccc(CSc2n[nH]c(-c3ccco3)n2)cc1	0.9	58*	12	0.42	-5	1.1	86*
COCc1ccc(CN2CCC(C(=O)Nc3cccc(-c4cccc(Cl)c4)c3)CC2)o1	x	-174	x	2.7*	0	1	-336
Cc1cc(C)n(-c2cccc(CN(C)Cc3nc(-c4cnccn4)no3)c2)n1	1	2	3	0.98	-1	1	x
SMILES	bIAP activator	mIAP inh	bIAP inhibitor	mIAP act	hIAP block	hIAP act	mIAP inh confirm
O=C(CCO)c1ccc(O)cc1	0.9	46*	9	0.54	14	0.86	47*
COc1cc(NC(=O)C(=O)NNC(=O)C2CCCCC2)c(OC)cc1Cl	0.9	4	8	0.96	-18	1.2	x
CC(=O)NN1C(=O)/C(=C\c2ccc(Br)o2)SC1=S	0.9	60*	8	0.4	3	0.97	74*
O=C1CC(=O)N(Cc2ccco2)C(=S)N1	1.1	70*	-9	0.3	21	0.79	75*
COc1ccccc1N(CC(=O)Nc1ccc(Cc2ccncc2)cc1)S(=O)(=O)c1ccccc1	x	-22	x	1.2	-23	1.2	x
O=C(CCCN1C(=O)/C(=C/c2ccco2)SC1=S)Nc1ccccc1C(=O)O	x	69*	x	0.31	7	0.93	62*
CCC(=O)NNc1ncnc2c1cnn2-c1cccc(C)c1	1.3	8	-31	0.93	-56	1.6	x
C#CCOCCOCCOCCNc1nc(N2CCN(C(=O)CCCCCCCCCCNC(=O)[C@@H](CCSC)n3cc(CCO)nn3)CC2)nc(N2CCN(C(=O)CCCCCCCCCCNC(=O)[C@H]([C@@H](C)CC)n3cc(CCCCN=C(N)N)nn3)CC2)n1	x	i	x	22*	-53	1.5	i
CC(=O)N/N=C/c1cc(C)n(-c2ccc(Br)cc2)c1C	1.2	-10	-16	1.1	-14	1.1	x
C#CCOCCOCCOCCNc1nc(N2CCN(C(=O)CCCCCCCCCCNC(=O)[C@H]([C@@H](C)CC)n3cc(CCCCN=C(N)N)nn3)CC2)nc(N2CCN(C(=O)CCCCCCCCCCNC(=O)[C@H](CCCCN)n3cc(C)nn3)CC2)n1	x	-178	x	2.8*	-8	1.1	i
C#CCOCCOCCOCCNc1nc(N2CCN(C(=O)CCCCCCCCCCNC(=O)[C@H](CCCCN)n3cc(C)nn3)CC2)nc(N2CCN(C(=O)CCCCCCCCCCNC(=O)[C@H](CCCN=C(N)N)n3cc(C[C@@H](C)CC)nn3)CC2)n1	x	-215	x	3.1*	-28	1.3	-295
C=CCn1c(SCC(=O)c2ccc(O)c(O)c2)nnc1-c1cccc(OC)c1	x	41*	x	0.59	9	0.91	46*
CC1CC(=O)c2c(cc3c(-c4c(O)cc(O)c5c(O)c6c(cc45)OC(C)CC6=O)c(O)cc(O)c3c2O)O1 (stereo unspecified)	0.7	42*	29	0.58	12	0.89	68*
CCc1ccc(NC(=O)Nc2ccc3c(c2)N(C)C(=O)CS3)cc1	0.9	-187	13	2.9*	-60	1.6	-114
Cc1cccc(NC(=S)NC2CC3CCCC(C2)N3CC(C)C)c1 (stereo unspecified)	1	-154	1	2.5*	7	0.93	-145
CC(C(=O)Nc1ncn[nH]1)N1C(=O)c2ccccc2C1=O (stereo unspecified)	1.1	-3	-12	1	-26	1.3	x
CC(=O)Nc1csc2ccccc12	1	2	-4	0.98	1	0.99	x
C#CCOCCOCCOCCNc1nc(N2CCN(C(=O)CCCCCCCCCCNC(=O)[C@H](CO)n3cc(CCCCCN)nn3)CC2)nc(N2CCN(C(=O)CCCCCCCCCCNC(=O)[C@H](CCCN=C(N)N)n3cc(C[C@@H](C)CC)nn3)CC2)n1	x	-52	x	1.5	2	0.98	x
O=C(NN=Cc1ccc(F)cc1)c1ccccc1NS(=O)(=O)c1cccs1	x	0	x	1	-6	1.1	x
Cc1ccc(NS(=O)(=O)c2ccc3[nH]c(=O)oc3c2)cc1Cl	x	20	x	0.8	8	0.93	x

Compound activity (PubChem BioAssay)
